Here are results for 28 compounds from ChEMBL document CHEMBL4732155 (Eur J Med Chem, 2021).

Each structure is given as a SMILES string. The source made the active and inactive calls. The calls are words filed in the database; no cut-off is given here. Where a SMILES comes first, the peptide text is derived from it. [ ]: non-standard residue; d: D form. The star is where a group is joined. Cbz = O=C(OCc1ccccc1)*

Experiment [1] addresses T1, Transitional endoplasmic reticulum ATPase (Homo sapiens, UniProt P55072). Briefly: Inhibition of p97 in human HeLa cells assessed as reduction in proteasomal turnover of p97-dependent reporter substrate UbG76V-GFP incubated for 120 mins by GFP fluorescence imaging.
Target sequence in this assay (P55072 whole entry): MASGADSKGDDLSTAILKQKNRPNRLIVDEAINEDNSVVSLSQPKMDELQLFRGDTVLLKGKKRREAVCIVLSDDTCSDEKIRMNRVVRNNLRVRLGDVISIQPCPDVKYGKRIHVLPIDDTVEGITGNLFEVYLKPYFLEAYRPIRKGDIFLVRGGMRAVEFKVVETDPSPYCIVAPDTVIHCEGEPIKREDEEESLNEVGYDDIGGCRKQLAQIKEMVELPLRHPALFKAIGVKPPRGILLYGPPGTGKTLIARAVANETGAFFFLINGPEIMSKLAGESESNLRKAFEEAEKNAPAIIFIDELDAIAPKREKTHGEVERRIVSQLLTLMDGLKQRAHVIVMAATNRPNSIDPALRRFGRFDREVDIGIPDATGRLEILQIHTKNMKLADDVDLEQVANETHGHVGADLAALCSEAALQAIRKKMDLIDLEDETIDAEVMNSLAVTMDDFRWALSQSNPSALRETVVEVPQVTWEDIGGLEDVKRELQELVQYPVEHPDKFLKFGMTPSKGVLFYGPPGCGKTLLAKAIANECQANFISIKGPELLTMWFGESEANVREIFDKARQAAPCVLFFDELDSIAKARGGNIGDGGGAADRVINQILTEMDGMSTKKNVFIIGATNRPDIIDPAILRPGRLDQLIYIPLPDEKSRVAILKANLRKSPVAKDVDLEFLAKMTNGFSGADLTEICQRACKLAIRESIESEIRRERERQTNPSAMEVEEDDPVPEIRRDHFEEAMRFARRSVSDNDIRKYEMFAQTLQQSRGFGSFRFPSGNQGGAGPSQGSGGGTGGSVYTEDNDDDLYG
Experiment [2] in a line: Inhibition of yeast Cdc48 T532C mutant assessed as reduction in ATPase activity measured after 60 mins by biomol green reagent based assay. The arrangement: species or system Saccharomyces cerevisiae. An outline of the steps:
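Yeast Cdc48 ATPase activity with 200 μM ATP in Tris pH 7.4 buffer containing MgCl2, EDTA, TCEP and Triton X-100, 60 min at room temperature. Biomol Green read at 635 nm. Eight-dose titration; IC50 from six replicates.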

The target of experiment [3] is T1, Transitional endoplasmic reticulum ATPase. The experiment can be described thus: Inhibition of His6-tagged p97 (unknown origin) expressed in Escherichia coli BL21 (DE3) assessed as reduction in ATPase activity measured after 60 mins by biomol green reagent based assay. An outline of the steps: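 His6-p97 expressed in E. coli BL21(DE3), purified by Ni-NTA and gel filtration (500–600 kDa fractions, ≥95% pure). Phosphate read by Biomol Green at 635 nm. Eight-dose titrations; IC50 from six replicates. Thiol tests added DTT or cysteine during preincubation.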
Target sequence in this assay (P55072 whole entry): as above

Experiment [4] in a line: Inhibition of proteasomal turnover of p97-independent ODD-luciferase reporter substrate in human HeLa cells incubated for 120 mins by luciferase reporter gene assay. The format is functional, cell-based. Conditions: 2 h. Summed up: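 HeLa cells co-expressing UbG76V-GFP and ODD-Luc were seeded at 5000/well in clear DMEM with 2.5% FBS. They were pretreated with 4 μM MG132 for 60 min at 37 °C, washed with PBS, then given cycloheximide plus compound for 120 min at 37 °C and washed. GFP was read by high-content confocal imaging, then luminescence after 10 min with D-luciferin at r.t. IC50 was fitted from quadruplicates.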

Experiment [5] deals with T1, Transitional endoplasmic reticulum ATPase. The experiment can be described thus: Irreversible inhibition of p97 in human HeLa cells assessed as reduction in p97-dependent reporter substrate UbG76V-GFP degradation preincubated followed by washout and measured after 17 hrs by luciferase reporter gene assay. Format: cell-based. Particulars: in the assay text read “GFP fluorescence assay” for “luciferase reporter gene assay”. An outline of the steps:
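HeLa cells expressing UbG76V-GFP/ODD-Luc, 5000 cells/well in DMEM with 2.5% FBS. Pretreated with 4 μM MG132 for 60 min at 37 °C, PBS-washed, then given cycloheximide plus compound for 120 min. After washout, GFP decay followed in cycloheximide for an additional 17 h. GFP read by high-content imaging; luciferase read with D-luciferin; quadruplicates.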
Target sequence in this assay (P55072 2-806 limits assumed): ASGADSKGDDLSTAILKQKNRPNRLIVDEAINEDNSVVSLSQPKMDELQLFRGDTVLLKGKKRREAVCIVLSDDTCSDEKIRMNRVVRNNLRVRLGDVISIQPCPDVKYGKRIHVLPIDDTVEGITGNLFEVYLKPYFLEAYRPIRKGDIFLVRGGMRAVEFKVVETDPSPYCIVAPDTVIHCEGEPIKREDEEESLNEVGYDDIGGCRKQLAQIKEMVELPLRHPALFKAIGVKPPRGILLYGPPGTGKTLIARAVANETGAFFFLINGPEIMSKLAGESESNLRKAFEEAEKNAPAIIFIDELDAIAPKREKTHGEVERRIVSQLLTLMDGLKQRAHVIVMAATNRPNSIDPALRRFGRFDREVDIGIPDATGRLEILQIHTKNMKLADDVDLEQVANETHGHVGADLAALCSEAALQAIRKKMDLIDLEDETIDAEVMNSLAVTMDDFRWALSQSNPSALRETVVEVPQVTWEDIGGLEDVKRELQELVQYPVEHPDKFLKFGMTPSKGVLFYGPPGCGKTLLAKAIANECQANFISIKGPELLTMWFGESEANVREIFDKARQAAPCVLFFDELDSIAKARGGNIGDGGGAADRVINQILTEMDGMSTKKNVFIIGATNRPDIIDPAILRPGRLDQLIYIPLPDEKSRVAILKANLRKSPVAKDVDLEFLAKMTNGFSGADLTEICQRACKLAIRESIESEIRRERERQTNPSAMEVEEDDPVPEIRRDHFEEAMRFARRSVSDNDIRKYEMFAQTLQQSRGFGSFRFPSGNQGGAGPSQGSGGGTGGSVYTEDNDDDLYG

Experiment [6] is described as follows: Selectivity ratio of IC50 for antiproliferative activity against NMS-873-resistant human HCT-116 cells to IC50 for antiproliferative activity against human HCT-116 cells. Format: functional.

Regarding `C=CC(=O)N(C(=O)C=C)c1ncnc2c1c(-c1ccc3ccccc3c1)nn2C(C)(C)C`, the 50% inhibitory concentration (IC50) is 2.5 µM in experiment [1], 22 µM in experiment [2], 1.3 µM in experiment [3] and greater than 30 µM in experiment [4].

`C=CC(=O)N(C(=O)C=C)c1ncnc2c1c(-c1ccc(-c3ccccc3)cc1)nn2C(C)(C)C`: the results for the half-maximal inhibitory concentration (IC50) in experiment [1], in experiment [3] and in experiment [4] were 6.1 µM, 0.9 µM and greater than 30 µM, respectively.

Regarding `CC1(C)C(N(O)C(=O)Nc2ccc(Cl)cc2)N(c2ccc(Cl)cc2)C(=O)N1CC(=O)N/N=C/C=C/c1ccc([N+](=O)[O-])o1` (stereo not given), the half-inhibitory concentration (IC50) in experiment [1] is 3.7 µM; in experiment [3], greater than 30 µM.

Consider `Cc1ccc(-c2c(C(=O)CF)n(CCCO)c3ncnc(N)c23)cc1`, for which the values for the IC50 in experiment [1], in experiment [3] and in experiment [4] were 47 µM, greater than 30 µM and 39 µM, respectively.

Take `COc1cc(/C=C/[N+](=O)[O-])ccc1OC(=O)c1ccccc1`: the IC50 in experiment [1] is 5.7 µM; in experiment [3] it was 2 µM; in experiment [4] it was 10 µM.

With `O=[N+]([O-])/C=C/c1cccnc1`, the half-maximal inhibitory concentration (IC50) in experiment [1] is 2.9 µM; in experiment [3] it was 0.7 µM; in experiment [4], 3 µM.

Consider `CC(C)(C)n1nc(-c2ccc(-c3ccccc3)cc2)c2c(N)ncnc21`, for which the IC50 was greater than 30 µM in experiment [1], greater than 50 µM in experiment [3] and greater than 30 µM in experiment [4].

With `CC(C)(C)n1nc(-c2ccccc2)c2c(N)ncnc21`, the IC50 in experiment [1] was greater than 30 µM; in experiment [2] it was greater than 100 µM; in experiment [3] it was greater than 100 µM; in experiment [4] it was greater than 30 µM.

As for `C=CC(=O)Nc1ccc2ncnc(Nc3ccc(-c4ccccc4)cc3)c2c1`, the IC50 was 18 µM in experiment [1], 10 µM in experiment [3] and 11 µM in experiment [4].

Consider `COc1cc(/C=C/[N+](=O)[O-])ccc1O`, for which the figures for the IC50 in experiment [1], in experiment [3] and in experiment [4] were 6.8 µM, 13 µM and 5 µM, respectively.

On to `CCC(=O)Oc1ccc(/C=C/[N+](=O)[O-])cc1OC`, for which the IC50 in experiment [1] came out at 4.3 µM; in experiment [3], 3.4 µM; in experiment [4], 1.6 µM.

Regarding `O=C(O)/C=C/c1ccc2c(c1)OCO2`, the IC50 in experiment [1], in experiment [3] and in experiment [4] was greater than 30 µM throughout.

For the compound `O=[N+]([O-])/C=C/c1c(F)c(F)c(F)c(F)c1F`, the half-maximal inhibitory concentration (IC50) in experiment [1] stood at 2.7 µM; in experiment [3] it was 2.4 µM; in experiment [4], 2.1 µM.

Regarding `C=CC(=O)N(C(=O)C=C)c1ncnc2c1c(-c1ccccc1)nn2C(C)(C)C`, the IC50 in experiment [1] was 5.4 µM; in experiment [2] it was 26 µM; in experiment [3], 1.1 µM; in experiment [4], greater than 30 µM.

As to `CNc1ncnc2c1c(-c1ccc3ccccc3c1)nn2C(C)(C)C`, the values for the IC50 in experiment [1], in experiment [3] and in experiment [4] were greater than 30 µM, greater than 50 µM and greater than 30 µM, respectively.

As for `CC(C)C[C@@H](C=O)NC(=O)[C@@H](CC(C)C)NC(=O)[C@H](CC(C)C)NC(=O)OCc1ccccc1` (Cbz-Leu-[dL]-Leu-aldehyde), the inhibition entry in experiment [5] is “inactive”.

As to `CC(C)(C)n1nc(-c2ccc3ccccc3c2)c2c(N)ncnc21`, the half-maximal inhibitory concentration (IC50) in experiment [1] is greater than 30 µM; in experiment [2], greater than 100 µM; in experiment [3], greater than 100 µM; in experiment [4] it was greater than 30 µM.

Take `O=[N+]([O-])/C=C/c1ccc(F)c(Br)c1`: the IC50 came out at 1.8 µM in experiment [1], 1.7 µM in experiment [3] and 2 µM in experiment [4].

For `COc1cc(/C=C/[N+](=O)[O-])ccc1OC(C)=O`, the values for the IC50 in experiment [1], in experiment [3] and in experiment [4] were 5.7 µM, 3.6 µM and 2.3 µM, respectively.

Turning to `COc1ccc(/C=C/[N+](=O)[O-])cc1OC`, the concentration for half-maximal inhibition (IC50) was 1.9 µM in experiment [1], 3.1 µM in experiment [3] and 1.8 µM in experiment [4].

For the compound `C=CC(=O)Nc1ncnc2c1c(-c1ccc(-c3ccccc3)cc1)nn2C(C)(C)C`, the IC50 is 2.1 µM in experiment [1], 2.8 µM in experiment [3] and greater than 30 µM in experiment [4].

With `CC(C)(C)n1nc(-c2ccccc2)c2c(NC(=O)CCl)ncnc21`, the IC50 in experiment [1] is 31 µM; in experiment [2], 35 µM; in experiment [3] it was 4.5 µM; in experiment [4] it was greater than 30 µM.

For the compound `Cc1ccc(-c2c(C(=O)CCl)n(CCCO)c3ncnc(N)c23)cc1`, the half-inhibitory concentration (IC50) in experiment [1] came to 5.8 µM; in experiment [3], 3.9 µM; in experiment [4], 4 µM.

As to `Cc1cc(OCc2nnc(SC3CCCC3)n2-c2cccnc2)ccc1-c1ccc(S(C)(=O)=O)cc1`, in experiment [6], the Selectivity ratio is 4.5.

Turning to `O=[N+]([O-])/C=C/c1cccc([N+](=O)[O-])c1`, the half-maximal inhibitory concentration (IC50) came out at 1.7 µM in experiment [1], 1.2 µM in experiment [3] and 4 µM in experiment [4].

For `Cc1ccc(C(=O)C#Cc2ccccc2)cc1`, the half-inhibitory concentration (IC50) in experiment [1] came out at 3.4 µM; in experiment [3], 0.2 µM; in experiment [4], 5.2 µM.

With `C=CC(=O)Nc1ncnc2c1c(-c1ccc3ccccc3c1)nn2C(C)(C)C`, the IC50 in experiment [1] was 2 µM; in experiment [2], 24 µM; in experiment [3], 3 µM; in experiment [4] it was greater than 30 µM.

Turning to `O=[N+]([O-])/C=C/c1ccc2c(c1)OCO2`, the results for the concentration for half-maximal inhibition (IC50) in experiment [1], in experiment [3] and in experiment [4] were 1.6 µM, 1.7 µM and 3.9 µM, respectively.
